{"source": "ChEMBL document CHEMBL4007410", "about": "“Fluorinated Chaperone-β-Cyclodextrin Formulations for β-Glucocerebrosidase Activity Enhancement in Neuronopathic Gaucher Disease” (J Med Chem, 2017)", "key": {"[1]": {"target": "T1, Lysosomal acid glucosylceramidase (Homo sapiens, UniProt P04062)", "T1 sequence (P04062 whole entry)": "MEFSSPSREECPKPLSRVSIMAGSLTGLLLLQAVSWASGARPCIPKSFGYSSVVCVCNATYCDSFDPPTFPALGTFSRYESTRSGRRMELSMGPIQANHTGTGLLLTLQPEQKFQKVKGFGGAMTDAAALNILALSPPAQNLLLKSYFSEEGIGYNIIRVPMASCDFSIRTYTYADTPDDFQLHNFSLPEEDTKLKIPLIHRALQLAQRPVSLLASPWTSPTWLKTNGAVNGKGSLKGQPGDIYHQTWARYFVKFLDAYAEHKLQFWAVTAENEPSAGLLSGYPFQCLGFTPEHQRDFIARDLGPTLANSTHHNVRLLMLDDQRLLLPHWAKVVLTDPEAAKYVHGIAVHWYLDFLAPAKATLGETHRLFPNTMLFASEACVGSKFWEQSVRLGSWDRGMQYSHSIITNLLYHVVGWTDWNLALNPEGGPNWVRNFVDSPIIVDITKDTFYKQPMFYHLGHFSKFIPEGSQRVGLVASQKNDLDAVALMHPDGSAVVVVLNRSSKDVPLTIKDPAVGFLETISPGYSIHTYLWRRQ", "assay": "Inhibition of human GCase assessed as formation of 4-methylumbelliferone from […] at pH 7 by luminescence spectrophotometry"}, "[2]": {"target": "Lysosomal alpha-glucosidase (Homo sapiens) (UniProt P10253)", "assay": "Inhibition of human lysosomal alpha-glucosidase assessed as formation of 4-methylumbelliferone from 4-methylumbelliferyl alpha-D-glucopyranoside by luminescence spectrophotometry", "method_in_brief": "(§1)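 Cells were scraped into ice-cold water (10⁶ cells/mL), sonicated and centrifuged, and protein was quantified. Lysate in 0.1% Triton X-100 was incubated at 37 °C with the matching 4-MU-conjugated glycoside in 0.1 M citrate, pH 4.5, with increasing chaperone or βCD-complex concentrations up to 200 μM. Reactions were stopped with glycine-NaOH, pH 10.7, and read at ex 340/em 460 nm.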"}, "Homo sapiens [3]": {"species_on_record": "Homo sapiens", "assay": "Inhibition of human lysosomal alpha-galactosidase assessed as formation of 4-methylumbelliferone from 4-methylumbelliferyl alpha-D-galactopyranoside up to 200 uM by luminescence spectrophotometry", "method_in_brief": "as §1"}, "[4]": {"target": "T2, Beta-galactosidase (Homo sapiens) (UniProt P16278)", "T2 sequence (whole entry)": "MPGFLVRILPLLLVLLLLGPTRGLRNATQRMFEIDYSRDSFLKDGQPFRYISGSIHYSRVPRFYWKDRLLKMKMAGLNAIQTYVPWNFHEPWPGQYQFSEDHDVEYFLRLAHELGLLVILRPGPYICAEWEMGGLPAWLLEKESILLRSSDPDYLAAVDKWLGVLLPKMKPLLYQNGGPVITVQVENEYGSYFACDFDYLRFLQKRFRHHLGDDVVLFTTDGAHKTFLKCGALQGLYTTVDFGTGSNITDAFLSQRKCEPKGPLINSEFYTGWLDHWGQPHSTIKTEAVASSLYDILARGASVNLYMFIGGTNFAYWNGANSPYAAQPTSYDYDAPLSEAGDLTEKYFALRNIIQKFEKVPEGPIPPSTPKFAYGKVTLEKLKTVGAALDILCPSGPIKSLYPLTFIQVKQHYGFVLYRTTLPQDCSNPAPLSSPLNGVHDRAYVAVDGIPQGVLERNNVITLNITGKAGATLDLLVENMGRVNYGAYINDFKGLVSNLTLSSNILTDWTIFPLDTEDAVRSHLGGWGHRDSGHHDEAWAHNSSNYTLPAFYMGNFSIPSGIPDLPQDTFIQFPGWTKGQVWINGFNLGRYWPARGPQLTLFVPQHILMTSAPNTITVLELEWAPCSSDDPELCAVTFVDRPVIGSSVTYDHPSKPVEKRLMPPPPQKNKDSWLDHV", "assay": "Inhibition of human lysosomal beta-galactosidase assessed as formation of 4-methylumbelliferone from 4-methylumbelliferyl beta-D-galactopyranoside up to 200 uM by luminescence spectrophotometry", "method_in_brief": "as §1"}, "[5]": {"target": "T3, Beta-mannosidase (Homo sapiens) (UniProt O00462)", "T3 sequence (whole entry)": "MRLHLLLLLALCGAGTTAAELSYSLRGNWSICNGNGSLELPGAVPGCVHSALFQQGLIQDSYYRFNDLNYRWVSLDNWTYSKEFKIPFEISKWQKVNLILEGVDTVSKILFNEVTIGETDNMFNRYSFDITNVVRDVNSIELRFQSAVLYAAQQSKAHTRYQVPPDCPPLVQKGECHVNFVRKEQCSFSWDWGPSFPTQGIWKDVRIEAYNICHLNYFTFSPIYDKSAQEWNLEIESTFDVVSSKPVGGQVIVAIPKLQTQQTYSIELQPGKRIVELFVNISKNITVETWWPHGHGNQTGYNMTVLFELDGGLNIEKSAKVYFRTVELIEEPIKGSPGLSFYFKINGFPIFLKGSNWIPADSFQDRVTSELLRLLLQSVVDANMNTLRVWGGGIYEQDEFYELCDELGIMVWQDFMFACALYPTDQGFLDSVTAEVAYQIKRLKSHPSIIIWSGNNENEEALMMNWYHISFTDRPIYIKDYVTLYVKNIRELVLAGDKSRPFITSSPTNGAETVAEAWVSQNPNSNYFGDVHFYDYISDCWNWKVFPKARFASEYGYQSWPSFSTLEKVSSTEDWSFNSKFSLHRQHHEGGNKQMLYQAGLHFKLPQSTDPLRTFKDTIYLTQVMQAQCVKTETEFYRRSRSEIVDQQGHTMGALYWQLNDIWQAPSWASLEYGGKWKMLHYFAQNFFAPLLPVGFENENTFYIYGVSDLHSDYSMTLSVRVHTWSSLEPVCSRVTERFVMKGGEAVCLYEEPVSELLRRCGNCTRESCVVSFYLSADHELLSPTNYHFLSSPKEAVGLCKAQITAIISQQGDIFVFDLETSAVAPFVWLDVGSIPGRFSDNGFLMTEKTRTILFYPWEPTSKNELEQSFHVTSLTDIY", "assay": "Inhibition of human lysosomal beta-mannosidase assessed as formation of 4-methylumbelliferone from 4-methylumbelliferyl alpha-D-glucopyranoside up to 200 uM by luminescence spectrophotometry", "method_in_brief": "as §1"}, "[6]": {"target": "T1, Lysosomal acid glucosylceramidase", "assay": "Inhibition of human GCase assessed as formation of 4-methylumbelliferone from […] at pH 5 in presence of beta-cyclodextrin by luminescence spectrophotometry"}, "Saccharomyces cerevisiae [7]": {"test_system": "Saccharomyces cerevisiae", "assay": "Inhibition of yeast alpha-glucosidase at 2 mM using beta-D-glycopyranoside after 10 to 30 mins in presence of beta-cyclodextrin by spectrophotometry", "method_in_brief": "(§2)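 Commercial glycosidases were assayed with o-nitrophenyl (E. coli β-galactosidase) or p-nitrophenyl glycoside substrate near KM. Buffer was phosphate, or phosphate-citrate for mannosidases and amyloglucosidase, at each enzyme's optimal pH. Enzyme was added last. Incubation ran 10-30 min at 37 °C (55 °C for amyloglucosidase), then was quenched with 1 M Na2CO3 and read at A405. Free compounds were tested up to 1 mM; 1:1 βCD complexes up to 2 mM.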"}, "Saccharomyces cerevisiae [8]": {"test_system": "Saccharomyces cerevisiae", "assay": "Inhibition of yeast isomaltase at 2 mM using beta-D-glycopyranoside after 10 to 30 mins in presence of beta-cyclodextrin by spectrophotometry", "method_in_brief": "as §2"}, "Homo sapiens [9]": {"species_on_record": "Homo sapiens", "assay": "Chaperone activity assessed as enhancement of GCase N370S/84GG mutant enzyme in fibroblasts derived from type 1 gaucher disease patient […] prior to addition of 4-methylumbelliferyl beta-D-glucopyranoside as substrate in presence of beta-cyclodextrin by luminescence spectrophotometry relative to control"}}, "note": "Active and inactive are the calls of the source. No cut-off for these calls is given here."}
{"smiles": "O=C(CCC(F)(F)C(F)(F)C(F)(F)C(F)(F)C(F)(F)C(F)(F)F)NCCCCNC(=S)N1[C@@H]2CO[C@H]1[C@H](O)[C@@H](O)[C@@H]2O", "values": [{"measurement": "Ki", "setting": "[1]", "value": 11.9, "unit": "µM"}, {"measurement": "inhibition", "setting": "[2]", "value": "inactive"}, {"measurement": "inhibition", "setting": "Homo sapiens [3]", "value": "inactive"}, {"measurement": "inhibition", "setting": "[4]", "value": "inactive"}, {"measurement": "inhibition", "setting": "[5]", "value": "inactive"}, {"measurement": "Ki", "setting": "[6]", "value": 1.4, "unit": "µM"}, {"measurement": "inhibition", "setting": "Saccharomyces cerevisiae [7]", "value": "inactive"}, {"measurement": "inhibition", "setting": "Saccharomyces cerevisiae [8]", "value": "inactive"}]}
{"smiles": "O=C(CCC(F)(F)C(F)(F)C(F)(F)C(F)(F)F)NCCCCCCCCCNC(=S)N1[C@@H]2CO[C@H]1[C@H](O)[C@@H](O)[C@@H]2O", "values": [{"measurement": "Ki", "setting": "[1]", "value": 9.3, "unit": "µM"}, {"measurement": "inhibition", "setting": "[2]", "value": "inactive"}, {"measurement": "inhibition", "setting": "Homo sapiens [3]", "value": "inactive"}, {"measurement": "inhibition", "setting": "[4]", "value": "inactive"}, {"measurement": "inhibition", "setting": "[5]", "value": "inactive"}, {"measurement": "Ki", "setting": "[6]", "value": 8.2, "unit": "µM"}, {"measurement": "inhibition", "setting": "Saccharomyces cerevisiae [7]", "value": "inactive"}, {"measurement": "inhibition", "setting": "Saccharomyces cerevisiae [8]", "value": "inactive"}, {"measurement": "fold change (FC)", "setting": "Homo sapiens [9]", "value": "1.5 to 1.7"}]}
{"smiles": "O=C(CCC(F)(F)C(F)(F)C(F)(F)C(F)(F)F)NCCCCNC(=S)N1[C@@H]2CO[C@H]1[C@H](O)[C@@H](O)[C@@H]2O", "values": [{"measurement": "Ki", "setting": "[1]", "value": 35, "unit": "µM"}, {"measurement": "inhibition", "setting": "[2]", "value": "inactive"}, {"measurement": "inhibition", "setting": "Homo sapiens [3]", "value": "inactive"}, {"measurement": "inhibition", "setting": "[4]", "value": "inactive"}, {"measurement": "inhibition", "setting": "[5]", "value": "inactive"}, {"measurement": "Ki", "setting": "[6]", "value": 4.5, "unit": "µM"}, {"measurement": "inhibition", "setting": "Saccharomyces cerevisiae [7]", "value": "inactive"}, {"measurement": "inhibition", "setting": "Saccharomyces cerevisiae [8]", "value": "inactive"}, {"measurement": "fold change (FC)", "setting": "Homo sapiens [9]", "value": "1.5 to 1.7"}]}
{"smiles": "O=C(CCC(F)(F)C(F)(F)C(F)(F)C(F)(F)C(F)(F)C(F)(F)F)NCCCCCCCCCNC(=S)N1[C@@H]2CO[C@H]1[C@H](O)[C@@H](O)[C@@H]2O", "values": [{"measurement": "Ki", "setting": "[1]", "value": 4.1, "unit": "µM"}, {"measurement": "inhibition", "setting": "[2]", "value": "inactive"}, {"measurement": "inhibition", "setting": "Homo sapiens [3]", "value": "inactive"}, {"measurement": "inhibition", "setting": "[4]", "value": "inactive"}, {"measurement": "inhibition", "setting": "[5]", "value": "inactive"}, {"measurement": "Ki", "setting": "[6]", "value": 7.2, "unit": "µM"}, {"measurement": "inhibition", "setting": "Saccharomyces cerevisiae [7]", "value": "inactive"}, {"measurement": "inhibition", "setting": "Saccharomyces cerevisiae [8]", "value": "inactive"}, {"measurement": "fold change (FC)", "setting": "Homo sapiens [9]", "value": "1.5 to 1.7"}]}
